# According to PubChem BioAssay:
# Calls of active or inactive are those of the source.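 The calls were made as follows, unless noted: active = inhibition above 20% together with a positive visual image hit; inconclusive = visual image hit but inhibition not above 20%; inactive = no visual image hit.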
# Legend:
# [1] = inhibitors of TNFa-induced NFkB p65 translocation, primary screen, imaging, HUVEC, MLSMR starter and 10KST1 sets (AID 438); conditions: HUVEC TNFa-induced p65 nuclear translocation; cell count: measured here: nuclei count (cytotoxicity indicator), at 2.08 µM; inhibition: at 2 µM, stronger effect = higher value, 0% TNFa-plus-vehicle, 100% no-TNFa wells;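 also: compound added about 3h40 before a 20 min TNFalpha stimulation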;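 as to inhibition: signal is the nuclear over cytoplasmic p65 intensity ratio per well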
# [2] = inhibitors of E-selectin induction by TNFa, primary screen, imaging, HUVEC, immunofluorescence, MLSMR starter and 10KST1 sets (AID 487;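 active = visually confirmed hit in the image check and inhibition above 20%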;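 as to inhibition: signal is fraction of cell area covered by stained E-selectin grains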;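 as to nuclei count: 100% = median nuclei count of all wells on the same plate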); conditions: HUVEC TNFalpha-induced E-selectin immunofluorescence imaging, at 2 µM; inhibition: stronger effect = higher value; nuclei count: measured here: cell number, toxicity
# [3] = DUSP6 inhibitors restoring Erk phosphorylation by chemical complementation, primary imaging in DUSP6-transfected HeLa (AID 609;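 active = compounds giving at least 50% inhibition in the cell-based MKP-3 phosphatase rescue imaging test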;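 as to inhibition: phospho-Erk level distribution per well compared with pooled transfected vehicle control wells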); conditions: HeLa MKP-3 transfected, phospho-Erk imaging KS statistic, at 10 µM, cells stimulated with TPA for 15 min
# [4] = target: Dual specificity protein phosphatase 6 (Homo sapiens) (UniProt Q16828); test: as above; conditions: HeLa MKP-3 transfected, phospho-Erk imaging KS statistic; at 10 µM; stronger effect = higher value; cells stimulated with TPA for 15 min
# [5] = target: Voltage-gated potassium channel subunit beta-2 (Rattus norvegicus) (UniProt P62483); test: KvBeta enzyme negative modulators, primary screen, biochemical, NADPH fluorescence (AID 622;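 active = fluorescence slope higher than the sample average by over 3 SD, cut at about -0.22 in these data, passing the limit was not always enough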;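 also: slope of raw intensity against log time taken from 70 to 1610 s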); conditions: recombinant KvBeta, 4-cyanobenzaldehyde reduction, at 10 µM, stronger effect = higher value
# [6] = target: Voltage-gated potassium channel subunit beta-2 (Rattus norvegicus) (UniProt P62483); test: KvBeta positive modulators, primary screen, biochemical, NADPH fluorescence (AID 623;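 active = NADPH fluorescence slope more negative than the mean of all samples by about 3 SD, 99.7% confidence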;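 also: fluorescence intensity change per second fitted from 20 to 320 s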); conditions: Recombinant KvBeta, NADPH fluorescence decrease slope, 10 min; at 10 µM; stronger effect = lower value
# [7] = target: Muscarinic acetylcholine receptor M4 (Homo sapiens) (UniProt P08173); test: compounds altering M4/GIRK thallium flux, either direction, primary screen, M4 allosteric agonist project, cell-based, HEK293 M4/GIRK, BTC-AM (AID 625;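 active = fluorescence slope after compound addition differing from the mean of all tested samples at 99.7% confidence, mostly higher but some lower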;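 also: thallium influx through GIRK channels coupled to M4 in HEK293 cells with BTC-AM dye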); conditions: at 10 µM, actives lie on both sides
# Procedure, shortened: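 System: HEK293 cells with M4 receptor and GIRK channels | Incubation: Cells overnight at 37 °C, BTC-AM loading 1 h, reads 2 min total | Technique: Kinetic BTC-AM fluorescence sampled at 1 Hz, 10 s pre-addition baseline | Measure: Post-addition slope, 15–24 s, of baseline-normalized fluorescence | Control set: Carbachol positive, DMSO negative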
# [8] = inhibitors of larval lipid processing in zebrafish, primary screen, whole organism, PED6 fluorescence, gall bladder and intestine (AID 686;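 active = a full or partial loss of lipid-probe fluorescence in the fish gall bladder, intestine or both, judged by eye; inactive = no fluorescence loss, or compound toxic to the fish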;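 also: larvae 5 to 7 days old with five fish per well; signal comes from phospholipase A2 cleavage of quenched PED6 carried via bile; overnight exposure to compound and PED6 before scoring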); conditions: Zebrafish larvae PED6 lipid processing, fluorescence scoring; screened at 20 µM (by protocol)
# Procedure, shortened: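 Test system – live zebrafish larvae aged 5-7 days, whole organism · Buffer or medium – E3 fish medium · Reagent – quenched phospholipase substrate PED6, 100 nM final, ingested by larvae · Doses – 20 µM single dose · Incubation – overnight compound and PED6 incubation · Technique – visual fluorescence microscopy scoring of gall bladder, gut · Read-out basis – visual per-well fluorescence inhibition score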
# [9] = inhibitors of Chlamydomonas gravitaxis, primary screen, whole organism, Chlamydomonas reinhardtii, WT vs cilia-less mutant, absorbance, 96-well (AID 463189;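 active = inhibition at or above 50% relative to wild type and mutant plate controls; inactive = inhibition below 50%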;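 also: 0% = wild type cc124 cells in DMSO and 100% = ciliumless bld1 mutant cells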); conditions: OD600 absorbance, 2 days, at 10 µM, stronger effect = higher value
# [10] = measured here: cell density z-score
# [11] = measured here: nuclear c-Myc green intensity z-score
# [12] = measured here: nuclear pErk red intensity z-score, stronger effect = higher value
# Chain of Dual specificity protein phosphatase 6 (Homo sapiens) (Q16828 whole entry, looked up): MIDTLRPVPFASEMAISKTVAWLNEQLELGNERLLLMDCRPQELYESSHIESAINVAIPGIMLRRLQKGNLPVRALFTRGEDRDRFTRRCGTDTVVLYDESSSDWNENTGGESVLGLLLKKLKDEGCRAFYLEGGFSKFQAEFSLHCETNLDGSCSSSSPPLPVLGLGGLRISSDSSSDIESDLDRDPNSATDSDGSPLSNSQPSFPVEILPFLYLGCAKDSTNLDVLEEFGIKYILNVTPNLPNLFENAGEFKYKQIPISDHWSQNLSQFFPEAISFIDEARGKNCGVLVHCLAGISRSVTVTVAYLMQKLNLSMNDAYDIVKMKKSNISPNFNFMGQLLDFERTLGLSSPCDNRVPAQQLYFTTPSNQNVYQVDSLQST
# Chain of Voltage-gated potassium channel subunit beta-2 (Rattus norvegicus) (P62483 whole entry, looked up): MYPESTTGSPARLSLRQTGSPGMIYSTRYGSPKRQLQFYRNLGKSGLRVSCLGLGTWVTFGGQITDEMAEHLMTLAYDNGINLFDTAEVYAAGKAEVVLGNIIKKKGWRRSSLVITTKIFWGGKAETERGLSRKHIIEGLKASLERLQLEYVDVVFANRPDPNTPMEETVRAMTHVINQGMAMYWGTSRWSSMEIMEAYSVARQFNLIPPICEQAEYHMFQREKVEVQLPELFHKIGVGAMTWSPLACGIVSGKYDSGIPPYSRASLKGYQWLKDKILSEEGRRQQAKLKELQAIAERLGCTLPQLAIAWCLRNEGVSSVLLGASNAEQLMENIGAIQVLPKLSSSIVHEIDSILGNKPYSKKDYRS
# Chain of Muscarinic acetylcholine receptor M4 (Homo sapiens) (P08173 whole entry, looked up): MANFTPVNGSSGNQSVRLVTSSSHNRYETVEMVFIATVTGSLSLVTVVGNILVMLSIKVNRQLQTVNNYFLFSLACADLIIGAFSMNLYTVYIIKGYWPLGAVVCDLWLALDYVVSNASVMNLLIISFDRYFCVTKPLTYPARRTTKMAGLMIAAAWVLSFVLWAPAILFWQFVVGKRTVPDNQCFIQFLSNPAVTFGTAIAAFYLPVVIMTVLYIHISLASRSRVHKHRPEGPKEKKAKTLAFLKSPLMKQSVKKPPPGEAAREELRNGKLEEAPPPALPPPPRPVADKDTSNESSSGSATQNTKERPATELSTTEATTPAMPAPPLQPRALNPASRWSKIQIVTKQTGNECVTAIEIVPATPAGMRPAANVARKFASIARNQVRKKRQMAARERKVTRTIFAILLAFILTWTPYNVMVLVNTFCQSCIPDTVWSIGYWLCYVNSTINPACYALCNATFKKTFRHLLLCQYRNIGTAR
SMILES,cell count [1],inhibition [1],inhibition [2],nuclei count [2] [%],"z-score [3, 10]","z-score [3, 11]","z-score [3, 12]",inhibition [4],fluorescence slope [5],NADPH fluorescence slope [6],fluorescence slope [7],outcome [8],inhibition [9]
CCCSc1nc(N2CCOCC2)c2c(c1C#N)CCCC2,569,-12.9% (inactive),-93.9% (inactive),147,0.303,0.327,2.25,10.9% (inactive),-0.467 (inactive),-0.000102 (inactive),0.00772 (inactive),inactive,5.19% (inactive)
CCOC(=O)c1[nH]c2ccc(C)cc2c1N,678,-29.2% (inactive),-53.9% (inactive),207,-1.62,0.0814,1.41,-5.95% (inactive),-0.46 (inactive),-4.7e-05 (inactive),0.00561 (inactive),inactive,-1.56% (inactive)
CCCc1nnc(NC(=O)Nc2ccccc2OC)s1,618,-9.4% (inactive),14.1% (inactive),100,1.95,0.159,-0.528,42.6% (inactive),-0.515 (inactive),-4.1e-05 (inactive),0.0109 (inactive),inactive,-5.69% (inactive)
O=C1C2ON(c3ccccc3)C(c3cccnc3)C2C(=O)N1Cc1ccccc1 (stereo not given),620,-11% (inactive),-48.8% (inactive),177,0.802,0.656,-1.11,2.71% (inactive),-0.512 (inactive),-5.7e-05 (inactive),0.00545 (inactive),inactive,-1.68% (inactive)
CC(C)C(=O)N1CCN(c2nc(-c3ccccc3)c3c(c2C#N)CC(C)(C)OC3)CC1,607,-3.4% (inactive),-9.6% (inactive),163,0.152,0.868,-0.257,-2.29% (inactive),-0.366 (inactive),-2.4e-05 (inactive),0.00797 (inactive),inactive,26.8% (inactive)
COc1cccc(C2/C(=C(\O)c3ccc4c(c3)OCCO4)C(=O)C(=O)N2CCCN(C)C)c1OC (stereo not given),396,1.1% (inactive),-21.2% (inactive),174,0.231,-0.342,2,-6.86% (inactive),-0.452 (inactive),-9.9e-05 (inactive),0.00452 (inactive),inactive,18.1% (inactive)
COc1ccc(N2CCN(c3oc(COc4ccc(Cl)cc4)nc3C#N)CC2)cc1,374,-3.3% (inactive),-61.3% (inactive),106,1.12,0.417,0.177,2.71% (inactive),-0.46 (inactive),-7e-05 (inactive),0.00414 (inactive),inactive,-10.3% (inactive)
CCOC(=O)c1c2c(c(=S)n(-c3ccccc3)c1N)CCC2,569,-8.6% (inactive),-65.1% (inactive),135,-0.086,1.03,-0.638,-3.95% (inactive),-0.463 (inactive),-9.5e-05 (inactive),0.00449 (inactive),inactive,9.7% (inactive)
CCCCCOc1ccccc1C(=O)NCC(=O)O,376,-5% (inactive),-55.5% (inactive),169,0.663,-0.72,-0.603,-0.584% (inactive),-0.438 (inactive),-9.1e-05 (inactive),0.00543 (inactive),inactive,-2.86% (inactive)
CCCCOc1ccc(C(=O)NCC(=O)NCC(=O)OCC)cc1,357,-8.2% (inactive),-101% (inactive),108,-0.206,0.434,-0.573,-6.59% (inactive),-0.49 (inactive),4.9e-06 (inactive),0.00496 (inactive),inactive,-13.2% (inactive)
CCOC(=O)c1c(-c2cccs2)csc1NC(=O)c1ccncc1,469,-0.7% (inactive),-21.4% (inactive),128,0.172,0.303,-0.644,4.37% (inactive),-0.308 (inactive),-2.8e-05 (inactive),0.00693 (inactive),inactive,12.5% (inactive)
CCCC1CC(=O)OC1(C)C(=O)CSc1n[nH]c(-c2ccccc2)n1 (stereo not given),686,-3.7% (inactive),-35.6% (inactive),142,0.882,0.0839,-0.223,-9.66% (inactive),-0.472 (inactive),-1.5e-05 (inactive),0.00594 (inactive),active; no signal in intestine only,-3.69% (inactive)
O=C(Cc1ccc(Cl)cc1)Nc1cccc(-c2nnc(-c3ccco3)o2)c1,695,-4% (inactive),32.2% (inactive),162,0.714,1.13,-0.033,7.21% (inactive),-0.476 (inactive),-7.5e-05 (inactive),0.006 (inactive),inactive,5.58% (inactive)
Cc1[nH]nc(-c2ccc(O)cc2O)c1Oc1ccccc1,565,-2.3% (inactive),-110% (inactive),175,1.43,-0.0429,-0.868,15.9% (inactive),-0.433 (inactive),-7e-05 (inactive),0.00505 (inactive),inactive,9.24% (inactive)
Cn1c(=O)c2c(nc(Oc3ccc4c(c3)OCO4)n2Cc2ccc(Br)cc2)n(C)c1=O,619,8.1% (inactive),-44% (inactive),123,0.319,-0.507,0.317,7.93% (inactive),-0.562 (inactive),-3.8e-05 (inactive),0.00702 (inactive),inactive,29.5% (inactive)
Cc1cc(=O)oc(C)c1C(=O)NCC(C)C,455,-2.1% (inactive),-11.5% (inactive),98.2,-0.875,2.27,-0.541,23.8% (inactive),-0.432 (inactive),-5.9e-06 (inactive),0.00519 (inactive),inactive,-17.5% (inactive)
CN=C(c1ccco1)n1c(=S)nc(-c2ccco2)n(C)c1=S,339,-5.2% (inactive),-204% (inactive),126,0.329,-0.895,-0.461,-2.59% (inactive),-0.522 (inactive),-0.000102 (inactive),0.00396 (inactive),inactive,28.5% (inactive)
C=CCN1C(=O)CC(C(=O)NC)SC1=Nc1ccc(C(=O)OCC)cc1 (stereo not given),634,12.2% (inactive),-19.2% (inactive),105,-0.632,0.636,-0.397,-2.09% (inactive),-0.407 (inactive),-5.9e-05 (inactive),0.00387 (inactive),inactive,6.38% (inactive)
O=c1oc2c(CN3CCCCC3)c(O)ccc2c2c1CCCCC2,566,-6.1% (inactive),34% (inactive),168,1.43,-1.18,-0.137,14.4% (inactive),-0.00573 (inactive),8.5e-07 (inactive),0.00521 (inactive),inactive,3.57% (inactive)
CC(=O)CCn1c(=O)n(CCC(C)=O)c(=O)n(CCC(C)=O)c1=O,352,-1.6% (inactive),-7% (inactive),97.7,-1.19,2.07,-0.0971,5.42% (inactive),-0.512 (inactive),-4.3e-05 (inactive),0.00631 (inactive),inactive,-14.3% (inactive)
